The values below come from ChEMBL document CHEMBL3120099, “Novel S1P(1) receptor agonists--part 2: from bicyclo[3.1.0]hexane-fused thiophenes to isobutyl substituted thiophenes” (J Med Chem, 2014).

The target of data set [1] is Sphingosine 1-phosphate receptor 1 (Homo sapiens, UniProt P21453). Description: Agonist activity at human recombinant S1P1 receptor expressed in CHO cells assessed as membrane-bound 35S-GTPgammaS incubated 30 mins prior to substrate addition measured after 1 hr by topcount scintillation counting analysis. It counts as functional, cell-based. For orientation: GTPγS resists hydrolysis and so accumulates on activated G proteins.
Chain of Sphingosine 1-phosphate receptor 1 (P21453 whole entry): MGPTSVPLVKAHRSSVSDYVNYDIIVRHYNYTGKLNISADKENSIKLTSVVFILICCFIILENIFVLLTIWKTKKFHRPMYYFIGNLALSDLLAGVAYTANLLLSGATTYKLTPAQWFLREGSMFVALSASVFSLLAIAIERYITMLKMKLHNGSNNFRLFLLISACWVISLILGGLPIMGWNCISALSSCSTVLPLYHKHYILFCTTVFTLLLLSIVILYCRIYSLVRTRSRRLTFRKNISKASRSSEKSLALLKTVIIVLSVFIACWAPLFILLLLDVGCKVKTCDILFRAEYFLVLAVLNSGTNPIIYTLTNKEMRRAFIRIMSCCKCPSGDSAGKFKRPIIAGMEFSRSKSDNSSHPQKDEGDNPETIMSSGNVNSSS

Data set [2] relates to Rattus norvegicus. Description: Lymphopenic activity in Wistar rat assessed as reduction in blood lymphocyte count at 10 mg/kg, po after 72 hrs. In kind it is functional. Also on record: scale not given: the % may be the effect or the level left. Put shortly:
(§1)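 Normotensive male Wistar rats given 1–10 mg/kg by gavage in 5% DMSO/7.5% succinylated gelatin. Blood taken before and 3, 6 and 24 h after dosing, with later times for some compounds. Lymphocytes counted by hematology analyzer. % LC change calculated per animal relative to the predose value (=100%). Mean ± SEM.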

In data set [3] the test system is Rattus norvegicus. Description: Lymphopenic activity in Wistar rat assessed as reduction in blood lymphocyte count at 10 mg/kg, po after 6 hrs. It counts as functional. Also on record: scale not given: the % may be the effect or the level left. Put shortly:
as §1

Data set [4] deals with Rattus norvegicus. Description: Lymphopenic activity in Wistar rat assessed as reduction in blood lymphocyte count at 10 mg/kg, po after 144 hrs. It counts as functional. Also on record: scale not given: the % may be the effect or the level left. In outline:
as §1

Data set [5] has as its system Rattus norvegicus. Description: Lymphopenic activity in Wistar rat assessed as reduction in blood lymphocyte count at 10 mg/kg, po after 24 hrs. In kind it is functional. Put shortly:
as §1

Data set [6] relates to Rattus norvegicus. Description: Lymphopenic activity in Wistar rat assessed as reduction in blood lymphocyte count at 10 mg/kg, po after 3 hrs. It counts as functional. Also noted: scale not given: the % may be the effect or the level left. In outline:
as §1

Data set [7] has as its target Sphingosine 1-phosphate receptor 3 (Homo sapiens, UniProt Q99500). Description: Agonist activity at human recombinant S1P3 receptor expressed in CHO cells assessed as membrane-bound 35S-GTPgammaS incubated 30 mins prior to substrate addition measured after 1 hr by topcount scintillation counting analysis. In kind it is functional, cell-based.
For data set [8], the system named is Rattus norvegicus. Description: Lymphopenic activity in Wistar rat assessed as reduction in blood lymphocyte count at 3 mg/kg, po after 3 hrs. It counts as functional. Also noted: scale not given: the % may be the effect or the level left. In outline:
as §1

For data set [9], the system named is Rattus norvegicus. Description: Lymphopenic activity in Wistar rat assessed as reduction in blood lymphocyte count at 3 mg/kg, po after 6 hrs. Also noted: scale not given: the % may be the effect or the level left. It counts as functional. Put shortly:
as §1

Data set [10] concerns Rattus norvegicus. Description: Lymphopenic activity in Wistar rat assessed as reduction in blood lymphocyte count at 3 mg/kg, po after 24 hrs. In kind it is functional. Also noted: scale not given: the % may be the effect or the level left. Put shortly: as §1
A short description of data set [11]: Lipophilicity, log D of the compound at pH 7.4. It counts as physicochemical. The note with it: buffer.
A short description of data set [12]: AUC (0 to 24 hrs) in Wistar rat mesenteric lymph at 10 mg/kg, po. It counts as ADME, organism-based, Mesenteric lymph node. Also noted: time < 24 hr, dose 10 mg/kg, route oral. The following applies: in vivo.
A short description of data set [13]: Tmax in Wistar rat mesenteric lymph at 10 mg/kg, po. It counts as ADME, organism-based, Mesenteric lymph node. Also noted: dose 10 mg/kg, route oral. Put shortly:
(§2)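 Male Wistar rats given 10 mg/kg orally in 5% DMSO/succinylated gelatin. At selected times, anesthesia with thiobutobarbital 150 mg/kg ip, laparotomy and thoracic lymph duct catheter. Mesenteric lymph collected for at least 10 min, with a plasma sample at mid-collection. Methanol precipitation, then LC-MS-MS with internal standard.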

Data set [14] in a line: Cmax in Wistar rat mesenteric lymph at 10 mg/kg, po. It counts as ADME, organism-based, Mesenteric lymph node. Also on record: dose 10 mg/kg, route oral. In outline: as §2
A short description of data set [15]: Tmax in Wistar rat plasma at 10 mg/kg, po. In kind it is ADME, organism-based. Also noted: dose 10 mg/kg, route oral. In outline:
as §2

In data set [16] the test system is Plasma. Description: AUC (0 to 24 hrs) in Wistar rat plasma at 10 mg/kg, po. The following applies: in vivo. In kind it is ADME, organism-based. Also noted: time < 24 hr, dose 10 mg/kg, route oral.
Data set [17] in a line: Cmax in Wistar rat plasma at 10 mg/kg, po. It counts as ADME, organism-based. Also on record: dose 10 mg/kg, route oral. In outline: as §2
The subject of data set [18] is Rattus norvegicus. Description: Lymphopenic activity in Wistar rat assessed as reduction in blood lymphocyte count at 10 mg/kg, po after 96 hrs. In kind it is functional. Also noted: scale not given: the % may be the effect or the level left. Put shortly:
as §1

Chain of Sphingosine 1-phosphate receptor 3 (Q99500 whole entry): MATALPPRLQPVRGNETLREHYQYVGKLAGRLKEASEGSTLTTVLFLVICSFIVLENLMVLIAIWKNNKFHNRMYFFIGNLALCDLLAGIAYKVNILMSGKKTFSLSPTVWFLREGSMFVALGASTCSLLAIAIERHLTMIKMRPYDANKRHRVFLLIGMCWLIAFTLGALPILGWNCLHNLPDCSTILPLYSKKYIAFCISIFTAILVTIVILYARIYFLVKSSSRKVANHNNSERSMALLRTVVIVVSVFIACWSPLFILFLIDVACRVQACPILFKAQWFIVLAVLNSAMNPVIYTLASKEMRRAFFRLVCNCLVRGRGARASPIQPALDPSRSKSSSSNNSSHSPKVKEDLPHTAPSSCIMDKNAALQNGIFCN

One may read the EC50 as the concentration giving half of the maximal effect. Turning to `Cc1cc(-c2noc(-c3sc(C)c4c3CCC(C)(C)C4)n2)cc(C)c1OCC(O)CNC(=O)CO` (racemic), the EC50 in [1] is 1.6 nM; in [7], 15 nM. The Activity is -73% in data set [2], -73% in [3], -7% in data set [4] and -70% in data set [6]. In addition, the “% change in blood lymphocyte count from predose” value (from here on “% change”) in [5] is given as -77%.
Turning to `Cc1cc(-c2noc(-c3scc(CC(C)C)c3C)n2)cc(C)c1OCC(O)CNC(=O)CO` (racemic), the concentration giving a half-maximal response (EC50) in data set [1] amounted to 1.5 nM; in data set [7], 528 nM. The Activity in data set [3] is listed as -79%; in [8] it was -67%; in data set [9] it was -79%; in data set [10], -27%; in data set [6] it was -72%. Moreover, the “% change” value in data set [5] was -80%.
Usually logD stands for lipophilicity at a set pH, counting ionised and neutral species. Broadly, the AUC is the area under the concentration-time curve, a measure of exposure. The Tmax is the time from dosing to the highest level. By Cmax is commonly meant the maximum level reached in the sampled fluid or tissue. `CCc1cc(-c2noc(-c3sc(CC)c4c3CCC(C)(C)C4)n2)cc(C)c1OCCNCCC(=O)O`: the EC50 in data set [1] came to 1.4 nM; in [7], 5.8 nM. The pH-dependent lipophilicity (logD) in data set [11] is 4.9. In addition, the AUC is 60400 ng·h/mL in data set [12] and 16300 ng·h/mL in [16]. Also, the Tmax in data set [13] worked out at 0.75 h; in data set [15] it was 8 h. For the same compound, the figures for the Cmax in data set [14] and in [17] were 9530 ng/mL and 813 ng/mL, respectively.
With `Cc1cc(-c2noc(-c3sc(C)c4c3C[C@@H]3[C@H]4C3(C)C)n2)cc(C)c1OCC(O)CNC(=O)CO` (mixture of isomers), the Activity in data set [3] is -69%; in data set [18], 30%; in data set [6], -66%. In addition, in data set [5], the “% change” value is listed as -73%.
